pIC50: −log10 of the molar value. Calls of active or inactive are those of the source. The rule behind the calls is not given here.
Assays:
BXPC-3 [1] = assay: Antitumor activity against human BxPC3 cells co-cultured with mesothelial cell monolayers using D-luciferin as substrate at 10 uM by firefly luciferase reporter gene assay relative to control; assay type: functional
Summary of the method: (§1)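 Luciferase-tagged cancer cells were treated in suspension at a final 10 μM, then overlaid on confluent mesothelial monolayers. Adherent surviving cells were read by D-luciferin bioluminescence, taken as living cell number. Efficacy = luminescence with analog / luminescence with DMSO; mean ± SEM, n = 3.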

A2780 [2] = assay: Antitumor activity against human A2780 cells co-cultured with mesothelial cell monolayers using D-luciferin as substrate at 10 uM by firefly luciferase reporter gene assay relative to control; assay type: functional; summary of the method: as §1
[3] = Antitumor activity against human SU86 cells co-cultured with mesothelial cell monolayers using D-luciferin as substrate at 10 uM by firefly luciferase reporter gene assay relative to control; assay type: functional; summary of the method: as §1
SK-OV-3 [4] = assay: Antitumor activity against human SKOV3 cells co-cultured with mesothelial cell monolayers using D-luciferin as substrate at 10 uM by firefly luciferase reporter gene assay relative to control; assay type: functional; summary of the method: as §1
A2780 [5] = assay: Antitumor activity against human A2780 cells xenografted in nu/nu mouse peritoneal carcinomatosis model assessed as inhibition of intraperitoneal implantation at 5 mg/kg, ip administered every 3 days for 14 days by luciferase reporter gene assay; assay type: functional, organism-based; design: dose 5 mg/kg
Summary of the method: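 Athymic 5-week-old female nu/nu mice were randomized to 5 mg/kg drug IP or an equal volume of vehicle (4:1 PEG400:EtOH), given 4 h before IP injection of 1.5 × 10^6 A2780-luc cells, then every three days for 14 days. Implants were imaged weekly by bioluminescence after IP D-luciferin. Day-14 abdominal signal was compared with vehicle controls.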

Mus musculus = assay: Toxicity in human A2780 cells xenografted nu/nu mouse at 5 mg/kg, ip administered every 3 days for 14 days; assay type: organism-based; design: dose 5 mg/kg, route intraperitoneal; details: in vivo
Summary of the method: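 Body weight was followed in athymic female nu/nu mice carrying IP A2780-luc cells and given 5 mg/kg IP in 4:1 PEG400:EtOH, starting 4 h before cell injection and repeated every three days over 14 days.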

SK-OV-3 [6] = assay: Antitumor activity against human SKOV3 cells co-cultured with mesothelial cell monolayers by firefly luciferase reporter gene assay; assay type: functional, cell-based
Summary of the method: (§2)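 Co-culture implantation model: cancer cells carrying a constitutive firefly luciferase plasmid were held in suspension with analog, then overlaid on confluent mesothelial cell monolayers. Cells that adhered and survived were read by bioluminescence with D-luciferin. IC50 values came from concentration–response runs and are reported as mean ± SEM.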

A2780 [7] = assay: Antitumor activity against human A2780 cells co-cultured with mesothelial cell monolayers by firefly luciferase reporter gene assay; assay type: functional, cell-based; summary of the method: as §2
BXPC-3 [8] = assay: Antitumor activity against human BxPC3 cells co-cultured with mesothelial cell monolayers by firefly luciferase reporter gene assay; assay type: functional, cell-based; summary of the method: as §2
[9] = Antitumor activity against human SU86 cells co-cultured with mesothelial cell monolayers by firefly luciferase reporter gene assay; assay type: functional, cell-based; summary of the method: as §2
SK-OV-3 [10] = assay: Induction of apoptosis in human SKOV3 cells co-cultured with mesothelial cell monolayers assessed as PARP cleavage at 7.5 uM after 5 hrs by Western blot analysis; assay type: functional, cell-based
[11] = target: CASP8 and FADD-like apoptosis regulator (Homo sapiens) (UniProt O15519); assay: Inhibition of cFLIP-L in human SU86 cells assessed as restoration of death receptor signaling-mediated apoptosis; assay type: cell-based
Chain of CASP8 and FADD-like apoptosis regulator (Homo sapiens) (O15519 whole entry, looked up): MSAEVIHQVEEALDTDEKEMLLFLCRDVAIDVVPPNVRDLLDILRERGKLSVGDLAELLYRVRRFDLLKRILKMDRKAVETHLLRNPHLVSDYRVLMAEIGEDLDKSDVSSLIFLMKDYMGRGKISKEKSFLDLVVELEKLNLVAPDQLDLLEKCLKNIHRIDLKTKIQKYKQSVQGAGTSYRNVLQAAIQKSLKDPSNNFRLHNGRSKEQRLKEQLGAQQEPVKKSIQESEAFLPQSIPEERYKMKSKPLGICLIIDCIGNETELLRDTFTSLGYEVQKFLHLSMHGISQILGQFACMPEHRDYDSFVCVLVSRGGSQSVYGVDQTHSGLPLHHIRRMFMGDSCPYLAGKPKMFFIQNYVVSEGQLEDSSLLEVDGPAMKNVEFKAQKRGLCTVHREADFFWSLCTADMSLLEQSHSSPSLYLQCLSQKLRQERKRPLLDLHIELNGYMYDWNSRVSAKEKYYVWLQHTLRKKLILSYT

[12] = target: CASP8 and FADD-like apoptosis regulator (Homo sapiens) (UniProt O15519); assay: Inhibition of cFLIP-L in human BxPC3 cells assessed as restoration of death receptor signaling-mediated apoptosis; assay type: cell-based; details: BXPC-3
[13] = target: CASP8 and FADD-like apoptosis regulator (Homo sapiens) (UniProt O15519); assay: Inhibition of cFLIP-L in human A2780 cells assessed as restoration of death receptor signaling-mediated apoptosis; assay type: cell-based
[14] = target: CASP8 and FADD-like apoptosis regulator (Homo sapiens) (UniProt O15519); assay: Inhibition of cFLIP-L in human SKOV3 cells assessed as restoration of death receptor signaling-mediated apoptosis; assay type: cell-based; details: SK-OV-3

Row | Structure (SMILES) | Ratio (BXPC-3 [1]) | Ratio (A2780 [2]) | Ratio [3] | Ratio (SK-OV-3 [4]) | inhibition (A2780 [5]) | Activity (Mus musculus) | pIC50 (SK-OV-3 [6]) | pIC50 (A2780 [7]) | pIC50 (BXPC-3 [8]) | pIC50 [9] | Activity (SK-OV-3 [10]) | inhibition [11] | inhibition [12] | inhibition [13] | inhibition [14]
1 | CN1CCN(C(=O)C(C)(C)c2ccc(S(=O)(=O)/C=C/C#N)cc2)CC1 | 0.98 | 0.95 | 0.95 | 1.09 | – | – | – | – | – | – | – | – | – | – | –
2 | C/C=C/S(=O)(=O)c1ccc(C(C)(C)C)cc1 | 0.99 | 1.15 | 0.99 | 1.08 | – | – | – | – | – | – | – | – | – | – | –
3 | CCOC(=O)/C=C/S(=O)(=O)c1ccc(C(C)(C)C)cc1 | 0.2 | 0.39 | 0.52 | 0.67 | – | – | – | – | – | – | – | – | – | – | –
4 | CC(C)(C(=O)NC1CCCCC1)c1ccc(S(=O)(=O)/C=C/C#N)cc1 | 0.22 | 0.2 | 0.43 | 0.6 | – | – | – | – | – | – | – | – | – | – | –
5 | CC(C)(C)c1ccc(S/C=C/C#N)cc1 | 1.08 | 1.06 | 1.03 | 0.92 | inactive | Non-toxic | – | – | – | – | – | – | – | – | –
6 | CC(C)(C(=O)NCc1ccccn1)c1ccc(S(=O)(=O)/C=C/C#N)cc1 | 0.24 | 0.05 | 0.29 | 0.47 | – | – | – | – | – | – | – | – | – | – | –
7 | COc1cccc(NC(=O)C(C)(C)c2ccc(S(=O)(=O)/C=C/C#N)cc2)c1 | 0.62 | 0.55 | 0.65 | 0.98 | – | – | 4.96 | 5.62 | 5.39 | 5.14 | Active | – | – | – | –
8 | C#CCNC(=O)C(C)(C)c1ccc(S(=O)(=O)/C=C/C#N)cc1 | 0.64 | 0.63 | 0.65 | 0.93 | – | – | – | – | – | – | – | – | – | – | –
9 | C=CS(=O)(=O)c1ccc(C(C)(C)C)cc1 | 0.84 | 1.16 | 0.8 | 1.05 | – | – | – | – | – | – | – | – | – | – | –
10 | CC(C)(C(=O)N1CCOCC1)c1ccc(S(=O)(=O)/C=C/C#N)cc1 | 0.85 | 0.66 | 0.94 | 1.01 | – | – | – | – | – | – | – | – | – | – | –
11 | CC(C)(C(=O)Nc1ccccc1)c1ccc(S(=O)(=O)/C=C/C#N)cc1 | 0.22 | 0.17 | 0.52 | 0.55 | Active | Non-toxic | 5.00 | 5.57 | 5.39 | 5.12 | Active | – | – | – | –
12 | CC(C)(C(=O)O)c1ccc(S(=O)(=O)/C=C/C#N)cc1 | 0.92 | 1.08 | 0.89 | 1.07 | – | – | – | – | – | – | – | – | – | – | –
13 | CC(C)(C)c1ccc(S(=O)(=O)/C=C/C#N)cc1 [BAY-11-7085] | 0.07 | 0.04 | 0.13 | 0.32 | Active | Non-toxic | 5.12 | 5.59 | 5.43 | 5.23 | Active | Active | Active | Active | Active
14 | CC(C)CNC(=O)C(C)(C)c1ccc(S(=O)(=O)/C=C/C#N)cc1 | 0.24 | 0.05 | 0.29 | 0.47 | Active | Non-toxic | 4.89 | 5.48 | 5.38 | 5.12 | Active | – | – | – | –
15 | CC(C)(C(=O)N1CCCCC1)c1ccc(S(=O)(=O)/C=C/C#N)cc1 | 0.25 | 0.08 | 0.51 | 0.51 | – | – | – | – | – | – | – | – | – | – | –
16 | CC(C)(C)c1ccc(S(=O)(=O)/C=C/C(N)=O)cc1 | 0.44 | 0.77 | 0.59 | 0.5 | – | – | – | – | – | – | – | – | – | – | –
17 | CC(C)(C(=O)NCc1ccc(Cl)cc1)c1ccc(S(=O)(=O)/C=C/C#N)cc1 | 0.27 | 0.15 | 0.43 | 0.63 | – | – | 4.94 | 5.47 | 5.39 | 5.06 | Active | – | – | – | –
18 | CC(C)(C)c1ccc(S(=O)(=O)/C=C/c2ccccc2)cc1 | 1.01 | 1.13 | 0.97 | 1.17 | – | – | – | – | – | – | – | – | – | – | –

Source: ChEMBL document CHEMBL1955776, “Synthesis and biological evaluation of sulfonyl acrylonitriles as novel inhibitors to peritoneal carcinomatosis” (Bioorg Med Chem Lett, 2012)
